The species named for data set [1] is Rattus norvegicus. The experiment in a line: […] uptake of compound was determined in rat brain at 120 min following femoral injection of radiotracer. The class given is functional. A digest of the protocol:
(§1)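 Sprague–Dawley rats under ether anesthesia received the ⁶⁷Cu complex (~2 µCi in 0.2 mL) into the femoral vein. Dosing solution was saline with ca. 5% ethanol and ≤0.5% DMSO, filtered at 0.2 µm, with radiochemical purity by silica TLC (ethanol). Organ radioactivity is expressed as % injected dose per organ. Mean ± SD, three rats per time point.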

Data set [2] is filed under the species Rattus norvegicus. The experiment in a line: […] uptake of compound was determined in rat brain at 5 min following femoral injection of radiotracer. It counts as functional. A digest of the protocol:
as §1

The species entered for data set [3] is Rattus norvegicus. As to the kind of experiment: […] uptake of compound was determined in rat brain at 1 min following femoral injection of radiotracer. The class given is functional. The essentials:
as §1

For data set [4], the species on record is Rattus norvegicus. The experiment in a line: […] uptake of compound was determined in rat heart at 5 min following femoral injection of radiotracer. The class given is functional, Myocardium. The essentials: as §1
The species named for data set [5] is Rattus norvegicus. As to the kind of experiment: […] uptake of compound was determined in rat heart at 120 min following femoral injection of radiotracer. The class given is functional, Myocardium. The essentials:
as §1

For data set [6], the species on record is Rattus norvegicus. The experiment in a line: […] uptake of compound was determined in rat heart at 1 min following femoral injection of radiotracer. It counts as functional, Myocardium. The essentials: as §1
A further data set has as its target Albumin (Homo sapiens, UniProt P02768). The experiment in a line: Binding of compound in order to assess the amount of free (non-albumin-associated) radiotracer present in solutions of human serum albumin (35 mg/mL saline). The essentials: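 ⁶⁷Cu complex (1–2 µL per 1 mL) mixed into freshly prepared albumin in normal saline. Within 2 min, loaded into 30,000 Da NMWL centrifugal ultrafilters and spun at once at 1000g, 20 min, 20 °C, 45° fixed-angle rotor. Filtrate and unfiltered solution γ-counted. Free % is the protein filtrate/unfiltered ratio divided by the same ratio in protein-free saline, ×100. Mean ± SD of 6–12 measurements.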

Data set [7] addresses Serum albumin (Canis lupus familiaris) (UniProt P49822). As to the kind of experiment: Binding of compound in order to assess the amount of free (non-albumin-associated) radiotracer present in solutions of dog serum albumin (35 mg/mL saline).

Sequence of Serum albumin (Canis lupus familiaris) (P49822 whole entry, looked up): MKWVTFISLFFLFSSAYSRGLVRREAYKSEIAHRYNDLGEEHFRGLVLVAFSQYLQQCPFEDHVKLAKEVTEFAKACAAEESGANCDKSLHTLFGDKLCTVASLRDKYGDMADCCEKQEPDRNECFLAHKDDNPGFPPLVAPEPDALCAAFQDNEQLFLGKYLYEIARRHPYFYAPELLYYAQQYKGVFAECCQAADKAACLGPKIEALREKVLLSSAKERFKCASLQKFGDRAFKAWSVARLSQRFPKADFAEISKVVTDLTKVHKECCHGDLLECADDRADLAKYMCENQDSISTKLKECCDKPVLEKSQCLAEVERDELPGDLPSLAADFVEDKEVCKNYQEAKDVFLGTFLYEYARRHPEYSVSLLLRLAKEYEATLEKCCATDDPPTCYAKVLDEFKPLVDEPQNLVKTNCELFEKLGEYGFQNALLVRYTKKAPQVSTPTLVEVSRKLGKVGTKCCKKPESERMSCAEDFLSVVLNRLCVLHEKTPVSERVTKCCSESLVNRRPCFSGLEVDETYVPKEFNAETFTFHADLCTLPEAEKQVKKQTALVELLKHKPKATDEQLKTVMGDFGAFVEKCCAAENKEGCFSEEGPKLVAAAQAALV
Sequence of Albumin (P02768 whole entry): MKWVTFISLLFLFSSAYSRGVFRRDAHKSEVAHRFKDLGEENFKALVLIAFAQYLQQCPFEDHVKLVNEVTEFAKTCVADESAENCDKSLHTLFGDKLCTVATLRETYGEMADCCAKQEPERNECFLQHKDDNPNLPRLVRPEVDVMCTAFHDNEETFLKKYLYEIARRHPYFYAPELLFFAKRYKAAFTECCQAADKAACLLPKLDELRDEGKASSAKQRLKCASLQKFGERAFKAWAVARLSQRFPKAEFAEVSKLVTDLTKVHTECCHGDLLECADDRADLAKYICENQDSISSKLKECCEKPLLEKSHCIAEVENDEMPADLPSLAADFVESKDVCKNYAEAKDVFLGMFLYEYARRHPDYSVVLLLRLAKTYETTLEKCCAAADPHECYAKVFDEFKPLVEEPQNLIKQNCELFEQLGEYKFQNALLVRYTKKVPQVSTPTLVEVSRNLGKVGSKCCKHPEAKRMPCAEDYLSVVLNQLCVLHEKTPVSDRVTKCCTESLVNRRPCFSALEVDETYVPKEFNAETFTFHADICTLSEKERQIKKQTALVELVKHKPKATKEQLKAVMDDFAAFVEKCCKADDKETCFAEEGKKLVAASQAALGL

With `CC(/C=N/N=C(\S)N(C)C)=N\N=C(\N)S`, the Dose in the data set filed under Rattus norvegicus [1] is on record as 1.98%; in the data set listed under Rattus norvegicus [2], 1.97%; in the data set listed under Rattus norvegicus [3] it was 2.79%; in the data set listed under Rattus norvegicus [4], 1.23%; in the data set listed under Rattus norvegicus [5], 1.05%; in the data set filed under Rattus norvegicus [6], 1.59%.
On to “Copper complex of Propane-1,2-diylidene-N-thiourea-N-amino-dimethylaminomethanethione”, for which the Free complex stood at 17.2% on Albumin and 57.6% in data set [7].
The corresponding values for “Copper complex of Propane-1,2-diylidene-N-amino-methylaminomethanethione-N-amino-dimethylaminomethanethione” are 5.4% and 25.7%.
Turning to `CC(/C=N/N=C(\S)N(C)C)=N\N=C(/S)N(C)C`, the Dose was 2.2% in the data set filed under Rattus norvegicus [2], 3.1% in the data set filed under Rattus norvegicus [3], 0.43% in the data set listed under Rattus norvegicus [4] and 0.97% in the data set listed under Rattus norvegicus [6].
Regarding `C/N=C(\S)N/N=C(C)/C=N/N=C(/N)S`, the Dose in the data set filed under Rattus norvegicus [1] stood at 1.67%; in the data set listed under Rattus norvegicus [2], 1.81%; in the data set listed under Rattus norvegicus [3], 1.72%; in the data set listed under Rattus norvegicus [4] it was 2.86%; in the data set listed under Rattus norvegicus [5], 2.59%; in the data set filed under Rattus norvegicus [6] it was 2.84%.
As to `C/N=C(\S)N/N=C(C)/C=N/N=C(\S)N(C)C`, the Dose came to 1.63% in the data set filed under Rattus norvegicus [1]; 1.8% in the data set listed under Rattus norvegicus [2]; 2.76% in the data set filed under Rattus norvegicus [3]; 1.27% in the data set listed under Rattus norvegicus [4]; 0.89% in the data set filed under Rattus norvegicus [5]; 1.43% in the data set listed under Rattus norvegicus [6].
For the compound “Propyl glyoxal bis(thiosemicarbazone)(67Cu-n-PrTS)”, the Free complex was found to be 37% on Albumin and 30.3% in data set [7].
`C/N=C(\S)N/N=C/C(C)=N/N/C(S)=N/C`: the Dose came to 3.2% in the data set filed under Rattus norvegicus [1]; 3% in the data set listed under Rattus norvegicus [2]; 3% in the data set listed under Rattus norvegicus [3]; 3.4% in the data set filed under Rattus norvegicus [4]; 3.3% in the data set listed under Rattus norvegicus [5]; 2.7% in the data set listed under Rattus norvegicus [6].
On to `CC(/C=N/N=C(/N)S)=N\N=C(\N)S` [PYRUVALDEHYDE BIS(THIOSEMICARBAZONE)(PTS)], for which the Dose in the data set filed under Rattus norvegicus [2] worked out at 0.29%; in the data set filed under Rattus norvegicus [3], 0.46%; in the data set listed under Rattus norvegicus [4] it was 2.3%; in the data set filed under Rattus norvegicus [6], 2.8%.
Take “Copper complex of Propane-1,2-diylidene-N-thiourea-N-amino-methylaminomethanethione [listing 1 of 2 here]”: the Free complex on Albumin worked out at 8.6%; in data set [7], 46.5%.
For `C/N=C(\S)N/N=C/C(C)=N/N=C(/N)S`, the Dose is listed as 1.1% in the data set listed under Rattus norvegicus [1]; 1.37% in the data set filed under Rattus norvegicus [2]; 1.4% in the data set filed under Rattus norvegicus [3]; 2.44% in the data set listed under Rattus norvegicus [4]; 2.03% in the data set filed under Rattus norvegicus [5]; 2.73% in the data set listed under Rattus norvegicus [6].
Take “Copper complex of Propane-1,2-diylidene-N-thiourea-N-amino-methylaminomethanethione [listing 2 of 2 here]”: the Free complex is recorded as 10.4% at Albumin and 57.4% in data set [7].

These data come from ChEMBL document CHEMBL1130014, “Mixed bis(thiosemicarbazone) ligands for the preparation of copper radiopharmaceuticals: synthesis and evaluation of tetradentate ligands containing two dissimilar thiosemicarbazone functions” (J Med Chem, 1997).
